Test results taken from paper PMC2775413 (Bioorganic & medicinal chemistry, 2009).

Experiments:
[1] = Mouse brain uptake study after i.p. injection; assay type: in vivo; conditions: for Brain AUC over the 20-minute experiment compared with 5: i.p., 5 at 3.7 mg/kg
Standard microsome assay = assay type: in vitro ADME, rat; conditions: 37 °C
[2] = Anaerobic microsome assay for azide metabolism; assay type: in vitro ADME, rat
Method in brief: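 Rat liver microsomes, NADPH regenerating system, test azide added from a 100 μM stock. PBS was deoxygenated by N2 bubbling for 15 min. Vials were sealed with septa, the headspace N2-purged and kept under an N2 balloon, and equilibrated at 37 °C. Microsomes were injected through the septum and incubated 0, 10, 20, 40 min. Acetonitrile quench, protein precipitation at 0 °C, supernatant dried, reconstituted in 2% formic acid, HPLC; peak area normalized to t = 0.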

[3] = Metabolism of prodrugs in fresh mouse plasma with NADPH regenerating system; assay type: in vitro ADME; conditions: 37 °C; for Metabolism in fresh mouse plasma (prodrug remaining by HPLC): NADPH regenerating system, over 80 minutes
[4] = Metabolism in fresh mouse brain homogenate with NADPH; assay type: in vitro ADME; conditions: PBS pH 7.4, 37 °C, NADPH in excess
Method in brief: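 Three fresh mouse brains were homogenized in PBS pH 7.4 (1 mL per brain) with NADPH regenerating buffers A and B, then pooled. Test compound was added from a 200 μM stock and incubated at 37 °C for 0, 10, 20 and 40 min. Reactions were stopped by heating to 95 °C for 1 min. HPLC with UV at 310 or 260 nm depending on compound; analyte/internal standard peak-area ratio normalized to t = 0.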

With `Cc1cc(N)nc(C[C@@H]2CNC[C@@H]2OCCN(CCc2cccc(F)c2)C(=O)OCc2ccccc2)c1` [Compound 8, Benzyl 2-(4-((6-amino-4-methylpyridin-2-yl)-methyl)pyrrolidin-3-yloxy)ethyl(3-fluoro-phenethyl)carbamate] the Peak plasma concentration ([1]; mouse, i.p. 5.1 mg/kg, 20-minute experiment) was “around 1 μM” and the “Brain AUC over the 20-minute experiment compared with 5” value ([1]; mouse) was “much lower”.

With `Cc1cc(N)nc(C[C@@H]2CNC[C@@H]2OCCNCCc2cccc(F)c2)c1` [Compound 5] the “Amount of compound lost with rat liver microsomes” value (Standard microsome assay; over 30 minutes, in presence and absence of NADPH) was “approximately 20%” and the Toxicity in mice ([1]; i.p. injection at 3.7 mg/kg) was “no toxicity was observed”.

For `Cc1cc(-c2ccccc2)nnc1NCCN1CCOCC1` [minaprine, reference compound], the “Concentration remaining with microsomes at 20 min” value (Standard microsome assay; 20 min) was “not quantifiable” and the “Metabolism by microsomes under anaerobic conditions” value ([2]; 37 °C, deoxygenated buffer, nitrogen atmosphere, NADPH) was “metabolized readily”.

In the case of `CC(=O)N(CCO[C@H]1CNC[C@H]1Cc1cc(C)cc(N)n1)CCc1cccc(F)c1` (racemic) [Compound 6, N-(2-(4-((6-Amino-4-methylpyridin-2-yl)-methyl)pyrrolidin-3-yloxy)ethyl)-N-(3-fluoro-phenethyl)acetamide], the “Time of peak brain concentration” value ([1]; mouse, i.p. 4.1 mg/kg, 20-minute experiment) is reported as 5 min and the “Brain AUC over the 20-minute experiment compared with 5” value ([1]; mouse) is reported as “roughly the same”.

`COC(=O)N(CCO[C@H]1CNC[C@H]1Cc1cc(C)cc(N)n1)CCc1cccc(F)c1` (racemic) [Compound 7, Methyl 2-(4-((6-amino-4-methylpyridin-2-yl)-methyl)pyrrolidin-3-yloxy)ethyl(3-fluoro-phenethyl)carbamate] gave a Tmax ([1]; mouse, plasma, ip, 4.3 mg/kg) of 5 min.

For “1-((S)-1-{2-[2-aminoethyl]phenylamino}-5-nitroguanidinopentan-2-ylcarbamoyloxy)ethyl pivalate [Compound 3]”, the “Conversion of prodrug to parent compound (4) in mouse plasma” value ([3]; HPLC peak of 4 over time) was “converted to the parent compound”, the “Metabolism in fresh mouse plasma (prodrug remaining by HPLC)” value [3] was “rapid” and the “Metabolism in mouse brain homogenate (compound amount over time)” value [4] was “decreased over the course of the experiment”.

For `Cc1cc(N)nc(C[C@@H]2CNC[C@@H]2OCCN=[N+]=[N-])c1` (racemic) [Compound 1, 6-((4-(2-Azidoethoxy)pyrrolidin-3-yl)methyl)-4-methyl-pyridin-2-amine], the “Metabolism in fresh mouse plasma (prodrug remaining by HPLC)” value [3] was “No significant metabolism”, the “Formation of amine from azide (mass spectral analysis of reaction mixtures)” value ([2]; anaerobic microsome incubation) was “no peak corresponding to the amine” and the “Metabolism in mouse brain homogenate (compound amount over time)” value [4] was “did not decrease”.
